Measurements published in ChEMBL document CHEMBL1127615, “5,7-Dimethoxy-3-(4-pyridinyl)quinoline is a potent and selective inhibitor of human vascular beta-type platelet-derived growth factor receptor tyrosine kinase” (J Med Chem, 1994).

Legend:
[1] = target: Protein kinase C (PKC); test: Inhibition of Serine/threonine protein kinases C; type: protein assay, Homo sapiens
[2] = target: Tyrosine-protein kinase Lck (Homo sapiens, UniProt P06239); test: Inhibition of p56 lck kinase
[3] = target: Receptor tyrosine-protein kinase erbB-2 (Homo sapiens, UniProt P04626); test: Inhibition of erbB2 receptor
[4] = Inhibition of vascular smooth muscle cell proliferation by [3H]thymidine incorporation; type: functional; settings: Homo sapiens
Summary of the method: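 Primary human vascular smooth muscle cells, serum-starved 48 h, then inhibitor for 2 h, PDGF-BB (10 ng/mL) for 24 h, then [3H]thymidine (0.5 μCi/mL) for 24 h more. Cells were washed with ice-cold 5% TCA, extracted with 0.1 N NaOH (30 min, 25 °C), neutralized and counted. Inhibition is relative to vehicle (≤0.5% DMSO).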

[5] = target: Platelet-derived growth factor receptor (Homo sapiens, UniProt P09619+P16234); test: Inhibition of Platelet-derived growth factor receptor tyrosine kinase; type: protein-complex assay

Sequence of Receptor tyrosine-protein kinase erbB-2 (P04626 whole entry): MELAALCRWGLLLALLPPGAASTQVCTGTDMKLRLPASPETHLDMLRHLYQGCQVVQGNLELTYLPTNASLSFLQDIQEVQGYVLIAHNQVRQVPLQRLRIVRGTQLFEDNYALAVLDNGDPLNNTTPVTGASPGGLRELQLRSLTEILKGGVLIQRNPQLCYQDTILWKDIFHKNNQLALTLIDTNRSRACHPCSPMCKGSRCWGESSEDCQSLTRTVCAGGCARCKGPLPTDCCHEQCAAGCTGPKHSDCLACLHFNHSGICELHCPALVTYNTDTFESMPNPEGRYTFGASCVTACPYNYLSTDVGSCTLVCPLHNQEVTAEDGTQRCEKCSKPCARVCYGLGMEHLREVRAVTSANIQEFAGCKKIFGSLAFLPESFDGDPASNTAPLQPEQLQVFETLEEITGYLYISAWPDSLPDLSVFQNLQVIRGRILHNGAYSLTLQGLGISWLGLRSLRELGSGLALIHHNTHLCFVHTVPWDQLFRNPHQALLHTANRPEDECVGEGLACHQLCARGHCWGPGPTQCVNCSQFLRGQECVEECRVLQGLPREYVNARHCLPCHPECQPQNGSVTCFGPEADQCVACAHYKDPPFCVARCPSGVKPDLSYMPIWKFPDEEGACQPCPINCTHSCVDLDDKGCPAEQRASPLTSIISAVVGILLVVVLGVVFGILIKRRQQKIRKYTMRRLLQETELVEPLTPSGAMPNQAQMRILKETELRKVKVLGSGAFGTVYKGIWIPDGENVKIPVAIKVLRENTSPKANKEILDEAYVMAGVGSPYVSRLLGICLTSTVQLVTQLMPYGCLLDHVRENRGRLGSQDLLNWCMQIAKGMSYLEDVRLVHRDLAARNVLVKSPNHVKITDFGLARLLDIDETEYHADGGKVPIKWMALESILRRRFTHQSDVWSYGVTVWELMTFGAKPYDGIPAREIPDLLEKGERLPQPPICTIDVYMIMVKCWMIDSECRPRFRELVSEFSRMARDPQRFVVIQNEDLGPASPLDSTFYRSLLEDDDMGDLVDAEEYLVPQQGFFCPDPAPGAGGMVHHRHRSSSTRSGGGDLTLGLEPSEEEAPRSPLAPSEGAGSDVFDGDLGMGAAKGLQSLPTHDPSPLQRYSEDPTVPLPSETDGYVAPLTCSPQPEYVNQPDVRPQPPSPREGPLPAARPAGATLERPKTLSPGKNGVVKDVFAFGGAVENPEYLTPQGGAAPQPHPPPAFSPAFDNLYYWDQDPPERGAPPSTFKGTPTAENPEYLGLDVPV
Sequence of Tyrosine-protein kinase Lck (P06239 whole entry): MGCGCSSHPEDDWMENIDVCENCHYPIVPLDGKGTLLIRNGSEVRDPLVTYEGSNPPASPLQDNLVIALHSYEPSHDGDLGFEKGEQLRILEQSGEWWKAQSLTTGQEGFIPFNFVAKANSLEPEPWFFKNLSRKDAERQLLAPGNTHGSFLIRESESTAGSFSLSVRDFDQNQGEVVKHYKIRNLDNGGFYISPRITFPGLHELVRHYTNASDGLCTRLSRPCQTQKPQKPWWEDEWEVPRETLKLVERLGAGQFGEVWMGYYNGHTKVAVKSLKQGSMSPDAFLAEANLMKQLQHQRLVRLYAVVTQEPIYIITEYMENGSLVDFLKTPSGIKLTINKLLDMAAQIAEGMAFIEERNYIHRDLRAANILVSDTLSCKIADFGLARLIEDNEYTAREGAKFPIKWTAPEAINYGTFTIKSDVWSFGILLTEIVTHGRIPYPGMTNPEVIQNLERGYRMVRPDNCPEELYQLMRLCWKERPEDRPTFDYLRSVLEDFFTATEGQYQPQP

Row | IC50 [1] [µM] | IC50 [2] [µM] | IC50 [3] [µM] | IC50 [5] [µM] | Compound | IC50 [4] [µM]
1 | > 10 | > 10 | > 10 | – | COc1cc2cc(-c3ccncc3)cnc2cc1OC | 1.8
2 | – | – | – | 9.2 | Oc1ccc2cc(-c3ccncc3)cnc2c1 | > 10
3 | – | – | – | 0.4 | COc1cc2ncc(-c3ccncc3)cc2c(OC)c1OC | 3.5
4 | – | – | – | 1.5 | c1ccc2ncc(-c3ccncc3)cc2c1 | –
5 | – | – | – | 0.4 | COc1ccc2ncc(-c3ccncc3)cc2c1 | –

Second part, the compound before the results:

Row | Compound | IC50 [1] [µM] | IC50 [2] [µM] | IC50 [3] [µM] | IC50 [5] [µM] | IC50 [4] [µM]
6 | COc1ccc2ncc(-c3ccncc3)c(C)c2c1 | – | – | – | > 50 | –
7 | COc1ccc2cc(-c3ccncc3)cnc2c1 | – | – | – | 0.6 | 6.5
8 | COc1cc(OC)c2cc(-c3ccncc3)cnc2c1 | > 10 | – | > 10 | – | 0.9
9 | Clc1ccc2cc(-c3ccncc3)cnc2c1 | > 10 | – | – | 0.3 | –
10 | Oc1cc(O)c2cc(-c3ccncc3)cnc2c1 | – | – | – | 1.3 | 5.5
11 | Oc1cc2cc(-c3ccncc3)cnc2cc1O | > 10 | – | – | 36 | –
12 | COc1ccc2c(C)c(-c3ccncc3)cnc2c1 | – | – | – | > 50 | –
